Most compounds without a hit are left out; they make up all but 2.9% or so of the library.
OX1R antag-1 = antagonists of human orexin 1 receptor (OX1R); O43613; OX1R-expressing cells, FRET antagonist read-out; inhibition, % at 6.6 µM; actives 1.8% (n = 330,000); AID 485270; in the data active = inhibition mostly above about 38%, no sharp cut-off; inactive = mostly below about 40%;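 note: 0% = agonist challenge alone and 100% = reference antagonist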
Target sequence (O43613 whole entry, looked up): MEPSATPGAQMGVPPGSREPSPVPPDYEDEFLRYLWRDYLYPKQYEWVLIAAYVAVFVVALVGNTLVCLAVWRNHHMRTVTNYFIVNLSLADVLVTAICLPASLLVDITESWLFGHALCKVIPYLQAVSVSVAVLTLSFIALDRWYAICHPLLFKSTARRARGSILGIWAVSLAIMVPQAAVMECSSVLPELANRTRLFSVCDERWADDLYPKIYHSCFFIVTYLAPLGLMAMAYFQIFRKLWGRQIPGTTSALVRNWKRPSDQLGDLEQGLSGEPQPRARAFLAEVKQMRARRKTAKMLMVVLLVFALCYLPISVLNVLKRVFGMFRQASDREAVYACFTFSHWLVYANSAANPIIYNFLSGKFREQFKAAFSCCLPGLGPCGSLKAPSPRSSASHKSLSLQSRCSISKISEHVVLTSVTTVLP
CHO-K1 Ca PAM = counter-screen for M1 PAMs: effect in parental CHO-K1 cells. activation, % at 3 µM. AID 602247. ATP EC20, Fluo-8 calcium fluorescence; 0% at ATP EC20, 100% at ATP max. actives 0.02% (n = 360,000);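 active = activation above the run cutoff, the mean activation of all test compounds plus 3 SD, cut at about 40% in these data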;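 note: peak over basal fluorescence ratio in a 140 s read after ATP addition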
CHO-K1 Ca ag = nonselective activator or artifact in parental CHO-K1 cells; Fluo-8 calcium fluorescence; scaled to maximal ATP response, vehicle zero; activation, % at 3 µM; actives 0.48% (n = 360,000); in the data active = activation above about 15%;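 note: untransfected CHO-K1 host cells lacking M1 receptor as counterscreen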
CHO parental Ca = counter-screen: ATP calcium response change in parental CHO cells | parental CHO-K1, ATP-induced calcium, Fluo-8 fluorescence | inhibition, % at 5.6 µM | actives 0.63% (n = 330,000) | AID 463079;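 active = inhibition above that plate's mean sample inhibition plus 3 SD, cut at about 26% in these data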;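 note: 0% = ATP-challenged DMSO wells and 100% = DMSO wells without ATP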
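Test system: parental CHO cells; detection: calcium-sensitive Fluo-8 fluorescence; evaluation: percent inhibition of calcium signal; also added: ATP as calcium-mobilizing challenge; repeats: one well per compound; control set: ATP-challenged DMSO wells low, unchallenged DMSO wells high; compound: single nominal dose of 5.6 µM per compound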
CHO-K1 Ca antag = counter-screen for M1 antagonists: effect in parental CHO-K1 cells | inhibition, % at 3 µM | AID 602250 | ATP-induced calcium, Fluo-8 fluorescence | actives 0.6% (n = 360,000);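 active = inhibition above a per-plate cutoff, the plate's mean sample inhibition plus 3 SD, cut at about 24% in these data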;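 note: 0% = DMSO plus EC80 ATP and 100% = DMSO alone without ATP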
OX1R antag-2 = antagonists of human orexin 1 receptor; CHO/OX1R cells, Fluo-8 calcium fluorescence, orexin A; actives 0.43% (n = 330,000); O43613; AID 434989; inhibition, % at 5 µM;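 active = inhibition above its plate's threshold, mean inhibition of all tested compounds on the plate plus 3 SD, cut at about 37% in these data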;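 note: 0% = orexin A challenge wells and 100% = SB-334867-A antagonist wells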
* marks the source's active call; other numbers are inactive results; nt = no result shown.

SMILES	OX1R antag-1	CHO-K1 Ca PAM	CHO-K1 Ca ag	CHO parental Ca	CHO-K1 Ca antag	OX1R antag-2
Cc1cc(C)c2c(=O)n(CC(=O)NC3CCCC3)sc2n1	1.2	20.9	2.7	4.2	-12.0	8.1
COc1cccc(CNC(=O)CCCNS(=O)(=O)c2cccs2)c1	10.1	-0.5	1.6	-4.9	41.5*	-4.6
COc1cccc(C(C(=O)NC2CCCC2)N(C(=O)c2ccco2)c2ccc(-n3cnnn3)c(C)c2)c1OC (stereo not drawn)	15.4	12.9	0.1	-37.3	-4.9	-41.8
CC(=O)c1ccc(N2CCN(C(=S)Nc3ccc(Oc4ccccc4)cc3)CC2)cc1	52.0	-13.7	11.6	45.5*	21.2	52.1*
CCOC(=O)Cc1csc(NC(=O)Cc2cccs2)n1	15.3	-2.7	0.2	-5.0	15.9	-12.2
CCN(CC)C(=O)c1ccc2nc3ccccc3nc2c1	65.4*	23.5	0.7	-6.0	-12.0	-15.3
Cc1ccc(C)n1-n1cnc2sc(-c3ccccc3)cc2c1=O	18.7	21.1	4.3	-26.4	-35.5	-19.8
COc1ccccc1NC(=O)C(C)N(C)Cc1ccc(Cl)s1 (stereo not drawn)	17.1	48.0*	0.1	-60.0	-15.9	-41.3
O=C(c1cn(-c2ccccc2)nc1-c1ccc(F)cc1)N1CCOCC1	18.2	-15.9	0.8	3.6	2.2	-16.4
C=CCC[C@H](Cc1ccc(F)cc1)C(=O)OC[C@@H](Cc1c[nH]c2ccccc12)NC(=O)[C@@H](CC=C)CC(=O)NCCO	3.6	19.3	1.5	-12.5	-17.6	-16.1
Cc1nn(CCc2nn[nH]n2)c2nc(-c3ccc(C4CCCCC4)cc3)cc(C(F)(F)F)c12	11.3	-8.8	0.5	54.8*	9.3	32.6
COc1ccc(NC(=O)CN2CCN(C3c4ccccc4-c4ccccc43)CC2)c(OC)c1	2.5	52.1*	0.2	-45.2	-43.9	-36.5
Cc1ccsc1C(=O)OCC(=O)Nc1sccc1C(N)=O	46.5	3.3	4.1	-11.4	6.5	-19.9
O=C(NCc1ccccc1)c1ccc2c(c1)C(=O)N(Cc1cccnc1)C2=O	nt	6.9	0.9	nt	2.3	nt
O=C(CNC(=O)c1cccc(F)c1)N/N=C/c1ccc([N+](=O)[O-])s1	49.5*	-5.0	0.2	-4.9	4.2	-8.5
c1cnc2ncc3sccc3c2c1	7.6	21.5	18.6*	45.7*	-4.0	-3.4
CC(CCN1C(Nc2ccccc2)=NC[C@@H]1C)c1ccccc1 (stereo partly drawn)	38.0	3.5	0.7	-12.3	-7.5	-9.8
Cc1ccc2nc(NC(=O)c3ccccn3)sc2c1	29.4	10.6	1.9	27.2*	0.1	33.2
Cc1cccc(OCC(=O)NC(Cc2c[nH]c3ccccc23)C(=O)O)c1C (stereo not drawn)	31.9	-13.4	-0.2	-35.5	8.4	8.9
COc1ccccc1C1=Nn2c(COc3ccccc3)nnc2SC1	6.1	nt	nt	-4.5	nt	-11.9
CCCCCOc1ccc(Br)cc1CSC(=N)N	nt	3.0	6.4	nt	24.2*	nt
COc1ccccc1NC(=O)CS(=O)(=O)c1cn(CC(=O)N2CCCC2)c2ccccc12	11.1	1.6	1.0	-13.8	-7.8	-13.4
CCOC(=O)c1c(C)[nH]c(C)c1C(=O)COC(=O)/C=C/c1ccco1	7.5	-9.7	0.1	-8.4	1.9	-1.4
Cc1ccccc1C(=O)Nc1ccc(S(=O)(=O)N2CCOCC2)cc1	4.8	1.3	9.0	-5.8	0.5	-12.6
CC(C)Oc1ccc(CNC(=O)CC(c2ccccc2)c2cc(Cl)ccc2O)cc1 (stereo not drawn)	4.9	8.9	1.4	-25.0	-11.3	-14.1
SMILES	OX1R antag-1	CHO-K1 Ca PAM	CHO-K1 Ca ag	CHO parental Ca	CHO-K1 Ca antag	OX1R antag-2
COC(=O)c1ccc(NS(=O)(=O)c2cc(-c3cc(C)no3)ccc2OC)cc1	14.8	0.2	-0.2	-23.4	-4.0	13.6
CC(C)c1ccc(NC(=O)C2CSC3(C)CCC(=O)N23)cc1 (stereo not drawn)	-2.9	-23.4	-0.4	11.9	7.0	-1.4
Cn1nc(C(F)(F)F)c(CO)c1Sc1ccc(F)cc1	14.6	7.3	0.2	29.3*	1.0	-1.7
CC(=O)c1cccc(NC(=O)N2C3CCCC2CC(NC(=O)C2CC2)C3)c1 (stereo not drawn)	21.6	1.8	0.2	-10.2	4.4	-13.9
COc1ccc(C(=O)N/N=C\C(C)=C\c2ccccc2)cc1OC	29.7	11.0	2.1	2.0	-5.2	-9.3
O=c1[nH]cnc2ccc([N+](=O)[O-])cc12	52.3*	15.5	0.6	5.1	-12.3	-0.3
O=[N+]([O-])c1ccc(N2CCC(O)CC2)nc1	31.3	-16.4	0.1	-3.1	28.9*	10.0
CSCCC(NS(=O)(=O)c1ccc(Cl)cc1)C(=O)O (stereo not drawn)	1.5	3.5	0.9	11.3	-15.1	-10.3
Cc1ccc(F)cc1CNC(=O)C1CCC(=O)N(CCCN2CCCC2=O)C1 (stereo not drawn)	8.8	10.5	1.1	-8.2	-9.6	-6.5
O=C(CCC(=O)c1ccc(F)cc1)Nc1cccc(Br)c1	-4.0	0.8	1.5	38.1*	-12.9	5.5
CN1c2ccccc2C(C)(C)C12C=Cc1cc(O)ccc1O2 (stereo not drawn)	28.6	7.6	5.1	56.1*	5.8	21.7
CCCN(CC(=O)Nc1ccccc1C)C(=O)/C=C/c1ccc(OC)c(OC)c1	nt	1.5	0.6	nt	-1.1	nt
CCC(Oc1ccccc1C)C(=O)N1CCCN(C)CC1 (stereo not drawn)	8.3	18.6	0.8	-9.5	-3.5	-5.8
Clc1ccc2nc3c4ccccc4cnn3c2c1	69.1*	9.3	-0.2	-23.7	2.0	3.0
O=C(Nc1ccc2c(c1)OCO2)c1cc2n(n1)C(C(F)(F)F)CC(c1ccccc1)N2 (stereo not drawn)	11.9	-0.3	0.2	19.6	5.8	-6.9
COCCn1c(SCC(=O)Nc2ccc3c(c2)OCCO3)nnc1-c1c[nH]c2ccccc12	49.7*	3.3	0.3	-31.2	-9.0	5.8
COC(=O)c1cn(NC(=O)c2ccc([N+](=O)[O-])cc2Cl)c(=O)c2ccccc12	12.2	-5.1	-0.2	9.8	-18.9	10.7
CCOc1ccc(CC(=O)Nc2sc(Cc3ccccc3)c(C)c2C(N)=O)cc1OCC	56.8*	-7.8	1.0	-5.0	1.9	-4.5
O=C(Nc1ccc(Cl)cc1)c1cc2c(cc1O)[nH]c1ccccc12	51.7*	-15.1	15.9*	72.3*	28.8*	55.2*
O=C(Nc1cccc([N+](=O)[O-])c1)c1ccncc1	65.5*	19.0	1.2	-7.0	-7.9	-0.5
COc1ccc(CCNC(=O)c2ccc3c(c2)N(Cc2ccc(F)cc2)CCS3)c(OC)c1	45.7*	10.4	-0.9	-1.3	-16.6	-12.1
Cc1ccc(C)c(C(=O)COC(=O)c2n[nH]c3ccccc23)c1	35.7*	3.9	0.3	-16.2	-6.2	-14.1
CCCNC(=O)C1(C)CCCN(Cc2c3ccccc3nn2C)C1 (stereo not drawn)	nt	-6.0	0.6	nt	3.8	nt
COc1ccc(CC2NCCC3=CC(=O)CCC32)cc1O (stereo not drawn)	19.1	6.9	1.0	-14.9	-5.8	3.3

Compound activity as filed in PubChem BioAssay.
